In ChEMBL document CHEMBL1122961 (J Med Chem, 1985) one finds ED50, IC50 and ID50 data, which are given here for five molecules.

Assay [1] relates to Rattus norvegicus. Description: In vivo inhibitory activity against basal prolactin in male rat after subcutaneous administration. To be noted: sc, read-out: ID50 (the source's name). The format is functional. The method in brief: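 Male rats given one subcutaneous injection and decapitated 4 h later; trunk blood serum collected. One to three groups of three rats per dose, sera of three rats pooled equally. Prolactin measured by double-antibody RIA, expressed against NIH rat Prl RP-1 standard. Dose giving 50% serum prolactin reduction estimated graphically.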

In assay [2] the test system is Rattus norvegicus. Put plainly: In vivo inhibitory activity against ovum implantation in female rat after subcutaneous administration. The format is functional. To be noted: sc, read-out: ID50 (the source's name). In a few lines:
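Adult proestrus Ivanovas female rats mated with fertile males; sperm-positive females randomised next morning (day 1), 4-10 per group. Single subcutaneous dose on day 5; killed day 12, uteri inspected for fetuses or implantation sites, absence counted as inhibition.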

The target in assay [3] is Serotonin (5-HT) receptor. Description: In vitro inhibitory activity against serotonin receptor from whole rat brain using [3H]5-HT as radioligand.
For assay [4], the target named is T1, Adrenergic receptor alpha-1 (Rattus norvegicus, UniProt P15823+P23944+P43140).
T1 sequence (P15823 whole entry): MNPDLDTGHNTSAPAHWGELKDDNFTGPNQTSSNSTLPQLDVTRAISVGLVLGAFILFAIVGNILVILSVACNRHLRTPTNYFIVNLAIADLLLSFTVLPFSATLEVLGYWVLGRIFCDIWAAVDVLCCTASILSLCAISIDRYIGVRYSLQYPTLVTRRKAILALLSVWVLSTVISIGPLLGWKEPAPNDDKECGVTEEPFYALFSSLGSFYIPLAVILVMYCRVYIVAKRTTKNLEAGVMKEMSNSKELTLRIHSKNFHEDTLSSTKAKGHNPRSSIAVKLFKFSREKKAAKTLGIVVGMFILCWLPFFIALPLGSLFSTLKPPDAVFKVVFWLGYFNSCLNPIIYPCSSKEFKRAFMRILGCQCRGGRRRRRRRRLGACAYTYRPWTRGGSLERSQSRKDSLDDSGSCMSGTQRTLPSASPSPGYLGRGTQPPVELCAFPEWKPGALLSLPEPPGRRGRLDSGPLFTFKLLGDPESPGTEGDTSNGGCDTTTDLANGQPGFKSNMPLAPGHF
T1 sequence (P23944 whole entry): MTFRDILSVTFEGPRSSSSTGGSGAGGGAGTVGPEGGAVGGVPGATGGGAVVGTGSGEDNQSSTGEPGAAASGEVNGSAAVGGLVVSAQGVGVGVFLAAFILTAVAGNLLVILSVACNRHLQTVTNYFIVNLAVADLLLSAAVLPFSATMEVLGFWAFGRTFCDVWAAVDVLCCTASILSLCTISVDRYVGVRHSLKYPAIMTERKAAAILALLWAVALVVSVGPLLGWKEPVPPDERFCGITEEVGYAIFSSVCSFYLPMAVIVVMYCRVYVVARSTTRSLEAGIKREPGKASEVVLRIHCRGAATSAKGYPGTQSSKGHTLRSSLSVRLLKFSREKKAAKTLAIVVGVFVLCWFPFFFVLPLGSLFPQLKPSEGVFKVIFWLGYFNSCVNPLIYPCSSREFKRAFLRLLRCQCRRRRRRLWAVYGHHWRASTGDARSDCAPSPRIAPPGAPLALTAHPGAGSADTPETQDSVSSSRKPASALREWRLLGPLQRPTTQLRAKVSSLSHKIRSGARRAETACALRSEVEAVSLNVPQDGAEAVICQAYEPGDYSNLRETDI
T1 sequence (P43140 whole entry): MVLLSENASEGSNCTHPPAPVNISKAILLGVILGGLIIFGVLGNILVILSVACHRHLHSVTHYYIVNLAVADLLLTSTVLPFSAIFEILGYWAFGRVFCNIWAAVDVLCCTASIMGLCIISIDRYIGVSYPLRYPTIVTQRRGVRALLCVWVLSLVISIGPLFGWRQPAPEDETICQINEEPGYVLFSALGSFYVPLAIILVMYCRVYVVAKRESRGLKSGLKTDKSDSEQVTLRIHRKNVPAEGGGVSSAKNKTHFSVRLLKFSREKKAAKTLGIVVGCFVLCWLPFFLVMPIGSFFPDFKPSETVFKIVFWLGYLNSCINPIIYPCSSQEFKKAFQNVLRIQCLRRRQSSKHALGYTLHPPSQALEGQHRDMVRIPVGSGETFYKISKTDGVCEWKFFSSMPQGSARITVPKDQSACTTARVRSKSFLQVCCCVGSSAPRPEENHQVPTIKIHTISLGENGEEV
Put plainly: In vitro inhibitory activity against alpha-1 adrenergic receptor from whole rat brain using [3H]WB-4101 as radioligand. In a few lines: (§1)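 Displacement binding on brain homogenates as earlier described; four to six test concentrations typically, each incubated in triplicate. IC50 in nM derived by appropriately weighted regression analysis.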

Assay [5] concerns the target Serotonin (5-HT) receptor. Description: In vitro inhibitory activity against serotonin receptor from rat frontal cortex using [3H]spiperone as radioligand. The format is tissue-based.
The test system of assay [6] is Rattus norvegicus. Put plainly: In vivo inhibitory against lactation in female rat after peroral administration. The following applies: po, read-out: ID50 (the source's name). The format is functional. The method in brief:
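[…] rats dosed once daily from day 5 to 8. Nursing behaviour checked daily; dams losing more than two pups excluded.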

Assay [7] deals with Rattus norvegicus. Description: In vivo inhibitory activity against ovum implantation in female rat after subcutaneous administration; i = No effect. The format is functional, organism-based. The method in brief:
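Adult proestrus Ivanovas female rats paired with males of proven fertility; sperm-positive next morning (day 1), randomised 4-10 per group. Single sc dose on day 5; killed day 12, uteri inspected for fetuses or implantation sites, none counting as inhibited.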

Assay [8] deals with Rattus norvegicus. Description: In vivo against inhibitory against lactation in female rat after peroral administration; i = No effect. The format is functional, organism-based.
Assay [9] concerns the target T2, Adrenergic receptor alpha-2 (Rattus norvegicus, UniProt P22086+P19328+P22909).
T2 sequence (P22086 whole entry): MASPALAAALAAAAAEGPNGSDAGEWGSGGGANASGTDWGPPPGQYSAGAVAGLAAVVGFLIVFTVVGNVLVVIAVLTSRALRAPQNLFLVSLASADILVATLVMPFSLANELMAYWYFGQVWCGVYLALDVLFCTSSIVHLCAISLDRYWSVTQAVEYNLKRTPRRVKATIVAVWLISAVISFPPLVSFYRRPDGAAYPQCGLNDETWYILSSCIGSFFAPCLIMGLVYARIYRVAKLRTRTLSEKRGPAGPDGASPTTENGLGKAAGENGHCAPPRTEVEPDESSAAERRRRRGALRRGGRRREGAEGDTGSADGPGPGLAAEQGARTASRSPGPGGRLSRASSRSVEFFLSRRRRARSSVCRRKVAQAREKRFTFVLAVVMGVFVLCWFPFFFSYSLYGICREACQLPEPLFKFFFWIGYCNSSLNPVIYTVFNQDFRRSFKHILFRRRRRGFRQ
T2 sequence (P19328 whole entry): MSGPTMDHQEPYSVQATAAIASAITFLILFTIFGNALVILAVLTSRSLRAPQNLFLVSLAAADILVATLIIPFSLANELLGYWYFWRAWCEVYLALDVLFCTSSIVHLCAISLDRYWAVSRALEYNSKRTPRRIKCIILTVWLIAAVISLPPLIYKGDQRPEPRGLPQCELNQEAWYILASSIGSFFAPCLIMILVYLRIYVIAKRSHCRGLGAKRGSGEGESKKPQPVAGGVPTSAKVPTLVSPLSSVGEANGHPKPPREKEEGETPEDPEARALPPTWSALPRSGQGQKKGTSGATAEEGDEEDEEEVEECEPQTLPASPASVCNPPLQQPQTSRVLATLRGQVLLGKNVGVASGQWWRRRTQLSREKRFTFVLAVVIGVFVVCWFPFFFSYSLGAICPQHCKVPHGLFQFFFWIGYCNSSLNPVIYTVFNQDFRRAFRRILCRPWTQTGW
T2 sequence (P22909 whole entry): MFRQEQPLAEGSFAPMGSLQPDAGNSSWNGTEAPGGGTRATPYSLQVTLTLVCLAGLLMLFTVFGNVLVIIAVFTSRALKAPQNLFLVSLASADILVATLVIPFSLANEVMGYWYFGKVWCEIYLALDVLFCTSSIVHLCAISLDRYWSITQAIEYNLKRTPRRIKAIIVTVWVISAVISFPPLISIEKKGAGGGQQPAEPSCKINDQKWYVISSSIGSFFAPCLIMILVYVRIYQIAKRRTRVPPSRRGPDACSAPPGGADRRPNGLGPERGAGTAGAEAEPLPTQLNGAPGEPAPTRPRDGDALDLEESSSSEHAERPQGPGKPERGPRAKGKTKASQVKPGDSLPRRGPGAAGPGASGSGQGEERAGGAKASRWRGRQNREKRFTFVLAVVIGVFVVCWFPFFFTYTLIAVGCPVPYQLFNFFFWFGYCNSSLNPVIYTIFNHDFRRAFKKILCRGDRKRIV
Description: In vitro inhibitory activity against alpha-2 adrenergic receptor from rat brain minus cerebellum using [3H]clonidine as radioligand. The format is tissue-based. In a few lines:
as §1

Assay [10] deals with T3, Dopamine receptor (Bos taurus, UniProt Q95136+P20288). Description: In vitro inhibitory activity against dopamine receptor from calf caudate using [3H]spiperone as radioligand. The format is protein assay. In a few lines:
as §1

The target in assay [11] is T3, Dopamine receptor. Description: In vitro inhibitory activity against dopamine receptor from calf caudate using [3H]dopamine as radioligand. The format is protein assay. The method in brief:
as §1

For orientation: IC50 means the concentration at which inhibition is half-maximal. The low end stands for greater potency in that assay, the high end for weaker potency in that assay.

Active and inactive are the calls of the source. The calls are words filed in the database; no cut-off is given here.

Consider `CCCN1C[C@H](CSC)C[C@@H]2c3cccc4[nH]cc(c34)C[C@H]21` [PERGOLIDE], for which the ED50 is 1.3 µg/kg in the assay on Rattus norvegicus [1] and 0.021 mg/kg in the assay with Rattus norvegicus [2]. The IC50 came out at 0.385 µM in assay [3], 550 nM in assay [4] and 140 nM in [5].
`CCCN1CC(NS(=O)(=O)N(CC)CC)CC2Cc3c(O)cccc3CC21` (stereo not drawn) [QUINAGOLIDE]: the ED50 was found to be 5 µg/kg in the assay with Rattus norvegicus [1], 0.017 mg/kg in the assay on Rattus norvegicus [2] and 0.03 mg/kg with Rattus norvegicus [6].
On to `CCN(CC)S(=O)(=O)N[C@H]1C[C@@H]2c3cccc4[nH]cc(c34)C[C@H]2N(C)C1` [ETISULERGINE], for which the ED50 in the assay with Rattus norvegicus [2] came out at 0.028 mg/kg; in the assay on Rattus norvegicus [6] it was 0.19 mg/kg. For the same molecule, the 50% inhibitory concentration (IC50) in assay [3] was greater than 5 µM.
As for `CN1CCc2cccc3c2[C@H]1Cc1ccc(O)c(O)c1-3` [APOMORPHINE], the ID50 entry in the assay on Rattus norvegicus [7] and in the assay on Rattus norvegicus [8] was “inactive” throughout. Besides, the IC50 in [3] is greater than 10 µM.
`CCCN1C[C@@H](CSC)C[C@@H]2Cc3c(O)cccc3C[C@H]21`: the IC50 came out at 250 nM in assay [9]; 2 µM in [3]; 640 nM in assay [4]; 60 nM at Dopamine receptor [10]; 22 nM on Dopamine receptor [11]; 720 nM in [5]. The ED50 in the assay on Rattus norvegicus [1] was found to be 4 µg/kg; with Rattus norvegicus [2], 0.018 mg/kg; in the assay with Rattus norvegicus [6] it was 0.058 mg/kg.
